Assay results from ChEMBL document CHEMBL2157910, “Structure-activity relationship studies of 4-benzyl-1H-pyrazol-3-yl β-d-glucopyranoside derivatives as potent and selective sodium glucose co-transporter 1 (SGLT1) inhibitors with therapeutic activity on postprandial hyperglycemia” (Bioorg Med Chem, 2012).
Values after ≈ are worked out from the molar mass of the structure shown. Active and inactive are the calls of the source. The calls are words filed in the database; no cut-off is given here.

Legend:
[1] = target: T1, Sodium/glucose cotransporter 2 (Homo sapiens, UniProt P31639); assay: Inhibition of human SGLT2 expressed in COS7 cells assessed as reduction of [14C]-AMG uptake; assay type: cell-based, COS-7
T1 sequence (P31639 whole entry): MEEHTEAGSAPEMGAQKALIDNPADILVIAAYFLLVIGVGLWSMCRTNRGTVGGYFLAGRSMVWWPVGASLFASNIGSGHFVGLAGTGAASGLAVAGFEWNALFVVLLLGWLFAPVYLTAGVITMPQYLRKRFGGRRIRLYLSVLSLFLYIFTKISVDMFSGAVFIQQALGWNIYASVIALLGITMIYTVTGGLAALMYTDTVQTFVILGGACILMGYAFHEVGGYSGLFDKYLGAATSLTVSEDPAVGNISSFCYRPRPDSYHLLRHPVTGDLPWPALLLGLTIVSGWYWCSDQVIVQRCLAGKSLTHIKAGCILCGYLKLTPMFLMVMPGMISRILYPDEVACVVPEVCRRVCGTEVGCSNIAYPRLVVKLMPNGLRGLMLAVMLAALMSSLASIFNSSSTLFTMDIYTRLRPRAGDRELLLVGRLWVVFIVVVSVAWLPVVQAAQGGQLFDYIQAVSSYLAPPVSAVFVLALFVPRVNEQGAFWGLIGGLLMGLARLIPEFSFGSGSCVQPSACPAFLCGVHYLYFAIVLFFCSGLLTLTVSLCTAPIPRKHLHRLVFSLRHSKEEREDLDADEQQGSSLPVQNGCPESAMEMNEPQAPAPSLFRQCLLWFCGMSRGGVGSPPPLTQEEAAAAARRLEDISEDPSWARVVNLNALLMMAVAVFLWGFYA

[2] = target: T2, Sodium/glucose cotransporter 2 (Rattus norvegicus, UniProt P53792); assay: Inhibition of rat SGLT2 expressed in COS7 cells assessed as reduction of [14C]-AMG uptake; assay type: cell-based, COS-7
T2 sequence (P53792 whole entry): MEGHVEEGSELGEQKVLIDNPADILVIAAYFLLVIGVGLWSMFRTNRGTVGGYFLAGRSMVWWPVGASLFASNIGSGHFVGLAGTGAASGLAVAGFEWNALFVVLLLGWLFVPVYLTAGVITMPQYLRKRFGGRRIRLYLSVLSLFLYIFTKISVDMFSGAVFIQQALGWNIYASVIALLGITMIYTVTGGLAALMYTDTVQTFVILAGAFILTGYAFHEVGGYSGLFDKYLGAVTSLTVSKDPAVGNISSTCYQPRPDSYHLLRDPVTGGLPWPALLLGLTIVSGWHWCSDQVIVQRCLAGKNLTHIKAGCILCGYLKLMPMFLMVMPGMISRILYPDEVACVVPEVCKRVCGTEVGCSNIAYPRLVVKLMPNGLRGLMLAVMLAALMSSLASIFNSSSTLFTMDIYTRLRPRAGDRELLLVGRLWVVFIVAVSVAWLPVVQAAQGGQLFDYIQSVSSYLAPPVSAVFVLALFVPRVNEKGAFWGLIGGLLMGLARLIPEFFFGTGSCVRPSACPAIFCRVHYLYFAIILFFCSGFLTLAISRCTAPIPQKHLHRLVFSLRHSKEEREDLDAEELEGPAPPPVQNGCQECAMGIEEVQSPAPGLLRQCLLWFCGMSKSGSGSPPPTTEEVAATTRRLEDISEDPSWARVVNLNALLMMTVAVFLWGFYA

[3] = target: T3, Sodium/glucose cotransporter 1 (Rattus norvegicus, UniProt P53790); assay: Inhibition of rat SGLT1 expressed in COS7 cells assessed as reduction of [14C]-AMG uptake; assay type: cell-based, COS-7
T3 sequence (P53790 whole entry): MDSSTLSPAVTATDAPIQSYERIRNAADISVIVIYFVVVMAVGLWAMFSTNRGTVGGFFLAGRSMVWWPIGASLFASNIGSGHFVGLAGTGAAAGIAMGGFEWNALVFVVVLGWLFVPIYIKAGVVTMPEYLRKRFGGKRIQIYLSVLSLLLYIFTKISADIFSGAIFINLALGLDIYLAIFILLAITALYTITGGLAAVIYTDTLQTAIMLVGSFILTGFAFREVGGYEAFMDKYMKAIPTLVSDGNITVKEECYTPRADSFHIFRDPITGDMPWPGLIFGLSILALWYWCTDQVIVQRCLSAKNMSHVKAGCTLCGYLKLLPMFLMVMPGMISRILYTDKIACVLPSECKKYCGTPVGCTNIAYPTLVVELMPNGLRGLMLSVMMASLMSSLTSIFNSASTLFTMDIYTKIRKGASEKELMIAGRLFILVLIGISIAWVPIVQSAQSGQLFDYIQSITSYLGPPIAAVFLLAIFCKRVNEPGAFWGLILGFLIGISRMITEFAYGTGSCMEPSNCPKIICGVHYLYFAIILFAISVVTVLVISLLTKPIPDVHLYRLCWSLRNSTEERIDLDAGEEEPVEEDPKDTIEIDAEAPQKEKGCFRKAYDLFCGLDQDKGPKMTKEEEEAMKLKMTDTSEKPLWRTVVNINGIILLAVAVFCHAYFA

[4] = Solubility of the compound in distilled water; assay type: physicochemical
Summary of the method: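 Solubility measured in distilled water, with filtrate concentration quantified by HPLC.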

[5] = Metabolic stability of the compound in rat intestinal microsomes assessed as compound remaining at 50 uM after 30 mins; assay type: ADME, Intestine; conditions: for remaining at 0.5 h, 50 µM: intestinal microsomes, read-out: Stability; for Stability: microsomes, 0.5 h, 50 µM
Summary of the method: (§1)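 50 µM final compound incubated at 37 °C with 0.8 mg/mL rat intestinal microsomes, 1 mg/mL NADPH, 50 mM ammonium acetate (pH 5.0) and 10 mM MgCl2. Levels measured by LC–MS at 0, 30 and 60 min; reported as % remaining relative to 0 min.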

[6] = Metabolic stability of the compound in rat intestinal microsomes assessed as compound remaining at 50 uM after 60 mins; assay type: ADME, Intestine; conditions: for remaining at 1 h, 50 µM: intestinal microsomes, read-out: Stability; for Stability: microsomes, 1 h, 50 µM; summary of the method: as §1
Rattus norvegicus [7] = assay: Toxicity in Wistar rat assessed as overnight urinary glucose excretion at 10 mg/kg, po; assay type: organism-based, Urine; design: dose 10 mg/kg, route oral; conditions: in vivo
Summary of the method: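 Male Wistar rats (8 weeks) in metabolic cages, fasted 08:00 to next morning. At 16:00 they received 10 mg/kg orally in 0.5% CMC or vehicle, and urine was collected until 08:00. Urine glucose by glucose oxidase; n = 5; F-test then Student's t or Welch's test versus vehicle.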

Rattus norvegicus [8] = assay: Antihyperglycemic activity in Wistar rat streptozotocin-nicotinamide-induced diabetic model assessed as reduction of plasma glucose level at 1 mg/kg, po after 1 hr by oral mixed carbohydrate tolerance test; assay type: functional, organism-based; design: dose 1 mg/kg
Summary of the method: (§2)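 Male Wistar rats (8 weeks) given nicotinamide 230 mg/kg i.p., then streptozotocin 85 mg/kg i.v. 15 min later; after 1 week, rats above 250 mg/dL plasma glucose at 1 h in a 2 g/kg glucose tolerance test were used. Overnight-fasted rats were dosed orally in 0.5% CMC, then immediately loaded with 2 g/kg starch/sucrose/lactose (6:3:1). Plasma glucose by glucose oxidase; n = 7; Dunnett's test versus vehicle.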

Rattus norvegicus [9] = assay: Antihyperglycemic activity in po dosed Wistar rat streptozotocin-nicotinamide-induced diabetic model assessed as reduction of plasma glucose level after 1 hr by oral mixed carbohydrate tolerance test; assay type: functional, organism-based; summary of the method: as §2
Rattus norvegicus [10] = assay: Toxicity in Wistar rat streptozotocin-nicotinamide-induced diabetic model assessed as soft feces at 1 to 10 mg/kg, po; assay type: organism-based; design: dose 1-10 mg/kg, route oral; conditions: in vivo
Rattus norvegicus [11] = assay: Toxicity in Wistar rat streptozotocin-nicotinamide-induced diabetic model assessed as diarrhea at 1 to 10 mg/kg, po; assay type: organism-based; design: dose 1-10 mg/kg, route oral; conditions: in vivo

Structure (SMILES)	IC50 [1]	other results
CC(C)c1[nH]nc(O[C@@H]2O[C@H](CO)[C@@H](O)[C@H](O)[C@H]2O)c1Cc1ccccc1	2.02 µM	solubility [4]: 19000 µg/mL (≈ 50.2 mM)
Cc1cccc(Cc2c(O[C@@H]3O[C@H](CO)[C@@H](O)[C@H](O)[C@H]3O)n[nH]c2C(C)C)c1	5.98 µM	
OC[C@H]1O[C@@H](Oc2n[nH]c(C(F)(F)F)c2Cc2ccc(OCc3ccccc3)cc2)[C@H](O)[C@@H](O)[C@@H]1O	0.007 µM	
CC(C)c1[nH]nc(O[C@@H]2O[C@H](CO)[C@@H](O)[C@H](O)[C@H]2O)c1Cc1cccc(O)c1	13.3 µM	
CC(C)c1[nH]nc(O[C@@H]2O[C@H](CO)[C@@H](O)[C@H](O)[C@H]2O)c1Cc1ccc(F)cc1	4.14 µM	
CCc1ccccc1Cc1c(O[C@@H]2O[C@H](CO)[C@@H](O)[C@H](O)[C@H]2O)n[nH]c1C(C)C	14.1 µM	
CC(C)(C)c1[nH]nc(O[C@@H]2O[C@H](CO)[C@@H](O)[C@H](O)[C@H]2O)c1Cc1ccccc1OCc1ccccc1	64.7 µM	
OC[C@H]1O[C@@H](Oc2[nH]nc(C(F)(F)F)c2Cc2ccc(O)cc2)[C@H](O)[C@@H](O)[C@@H]1O	0.154 µM	
OC[C@H]1O[C@@H](Oc2n[nH]c(C3CC3)c2Cc2ccccc2OCc2ccccc2)[C@H](O)[C@@H](O)[C@@H]1O	156 µM	
O=C(CCc1ccc(O)cc1)c1c(O)cc(O)cc1O[C@@H]1O[C@H](CO)[C@@H](O)[C@H](O)[C@H]1O [PHLORIZIN]		Stability [5]: Unstable; Stability [6]: Unstable; IC50 [2]: 0.096 µM; Activity (Rattus norvegicus [8]): inactive
OC[C@H]1O[C@@H](Oc2n[nH]c(C(F)(F)F)c2Cc2ccccc2O)[C@H](O)[C@@H](O)[C@@H]1O	14.9 µM	
CCc1[nH]nc(O[C@@H]2O[C@H](CO)[C@@H](O)[C@H](O)[C@H]2O)c1Cc1ccccc1OCc1ccccc1	13.9 µM	
OC[C@H]1O[C@@H](Oc2[nH]nc(C(F)(F)F)c2Cc2cccc(O)c2)[C@H](O)[C@@H](O)[C@@H]1O	2.79 µM	
CC(C)c1[nH]nc(O[C@@H]2O[C@H](CO)[C@@H](O)[C@H](O)[C@H]2O)c1Cc1ccccc1O	75.9 µM	
Cc1ccccc1Cc1c(C(C)C)n[nH]c1O[C@@H]1O[C@H](CO)[C@@H](O)[C@H](O)[C@H]1O	18.5 µM	
CCOC(=O)OC[C@H]1O[C@@H](Oc2ccccc2Cc2ccc(OC)cc2)[C@H](O)[C@@H](O)[C@@H]1O [SERGLIFLOZIN ETABONATE]		Activity (Rattus norvegicus [7]): 53.3 mg
COc1ccc(Cc2c(O[C@@H]3O[C@H](CO)[C@@H](O)[C@H](O)[C@H]3O)n[nH]c2C(C)C)cc1	0.377 µM	
Cc1ccc(Cc2c(O[C@@H]3O[C@H](CO)[C@@H](O)[C@H](O)[C@H]3O)n[nH]c2C(C)C)c(C)c1	6.01 µM	remaining at 0.5 h, 50 µM [5]: 91%; Activity (Rattus norvegicus [9]): Dose-dependent effect; remaining at 1 h, 50 µM [6]: 67%; solubility [4]: 3700 µg/mL (≈ 9.1 mM); IC50 [2]: 4.65 µM; Activity (Rattus norvegicus [7]): 0.8 mg; Activity (Rattus norvegicus [10]): Non-toxic; Activity (Rattus norvegicus [11]): Non-toxic; IC50 [3]: 0.067 µM
COc1ccccc1Cc1c(O[C@@H]2O[C@H](CO)[C@@H](O)[C@H](O)[C@H]2O)n[nH]c1C(C)C	204 µM	
Cc1cc(O)ccc1Cc1c(O[C@@H]2O[C@H](CO)[C@@H](O)[C@H](O)[C@H]2O)n[nH]c1C(C)C		Activity (Rattus norvegicus [9]): Dose-dependent effect
OC[C@H]1O[C@@H](Oc2n[nH]c(C(F)(F)F)c2Cc2ccccc2OCc2ccccc2)[C@H](O)[C@@H](O)[C@@H]1O	14 µM	Stability [5]: Unstable; Stability [6]: Unstable; IC50 [2]: 40.8 µM; IC50 [3]: 0.227 µM

Further lines, with some results ahead:

IC50 [1]	Structure (SMILES)	other results
6.89 µM	Cc1cc(O)ccc1Cc1c(C(C)C)n[nH]c1O[C@@H]1O[C@H](CO)[C@@H](O)[C@H](O)[C@H]1O	IC50 [2]: 4.37 µM; IC50 [3]: 0.183 µM
60.5 µM	CC(C)c1n[nH]c(O[C@@H]2O[C@H](CO)[C@@H](O)[C@H](O)[C@H]2O)c1Cc1ccccc1C(F)(F)F	
5.01 µM	Cc1[nH]nc(O[C@@H]2O[C@H](CO)[C@@H](O)[C@H](O)[C@H]2O)c1Cc1ccccc1OCc1ccccc1	
1.39 µM	CC(C)c1n[nH]c(O[C@@H]2O[C@H](CO)[C@@H](O)[C@H](O)[C@H]2O)c1Cc1ccccc1F	
74 µM	CC(C)c1[nH]nc(O[C@@H]2O[C@H](CO)[C@@H](O)[C@H](O)[C@H]2O)c1Cc1ccccc1OCc1ccccc1	remaining at 0.5 h, 50 µM [5]: 71%; remaining at 1 h, 50 µM [6]: 51%; solubility [4]: 240 µg/mL (≈ 0.495 mM); IC50 [2]: 100 µM; Activity (Rattus norvegicus [7]): 0.4 mg; IC50 [3]: 0.308 µM
3.58 µM	CC(C)c1[nH]nc(O[C@@H]2O[C@H](CO)[C@@H](O)[C@H](O)[C@H]2O)c1Cc1ccc(C#N)cc1	
0.342 µM	OC[C@H]1O[C@@H](Oc2n[nH]c(C(F)(F)F)c2Cc2ccccc2)[C@H](O)[C@@H](O)[C@@H]1O	
0.231 µM	Cc1ccc(Cc2c(O[C@@H]3O[C@H](CO)[C@@H](O)[C@H](O)[C@H]3O)n[nH]c2C(C)C)cc1	
0.068 µM	CCc1ccc(Cc2c(C(C)C)n[nH]c2O[C@@H]2O[C@H](CO)[C@@H](O)[C@H](O)[C@H]2O)cc1	
0.285 µM	CC(C)c1[nH]nc(O[C@@H]2O[C@H](CO)[C@@H](O)[C@H](O)[C@H]2O)c1Cc1ccc(O)cc1	
5.68 µM	OC[C@H]1O[C@@H](Oc2[nH]nc(C(F)(F)F)c2Cc2cccc(OCc3ccccc3)c2)[C@H](O)[C@@H](O)[C@@H]1O	
65.7 µM	CC(C)c1[nH]nc(O[C@@H]2O[C@H](CO)[C@@H](O)[C@H](O)[C@H]2O)c1Cc1ccccc1C#N	
